Test results from ChEMBL document CHEMBL4020714, “Design, synthesis, and evaluation of curcumin derivatives as Nrf2 activators and cytoprotectors against oxidative death” (Eur J Med Chem, 2017).
Active and inactive are the calls of the source. The rule behind the calls is not given here.

Tests used:
[1] = biological target: T1, Nuclear factor erythroid 2-related factor 2 (Homo sapiens) (UniProt Q16236); test: Activation of Nrf2 in human HepG2 cells assessed as increase in GCLC expression level at 20 uM by Western blot analysis; type: cell-based
T1 sequence (whole entry): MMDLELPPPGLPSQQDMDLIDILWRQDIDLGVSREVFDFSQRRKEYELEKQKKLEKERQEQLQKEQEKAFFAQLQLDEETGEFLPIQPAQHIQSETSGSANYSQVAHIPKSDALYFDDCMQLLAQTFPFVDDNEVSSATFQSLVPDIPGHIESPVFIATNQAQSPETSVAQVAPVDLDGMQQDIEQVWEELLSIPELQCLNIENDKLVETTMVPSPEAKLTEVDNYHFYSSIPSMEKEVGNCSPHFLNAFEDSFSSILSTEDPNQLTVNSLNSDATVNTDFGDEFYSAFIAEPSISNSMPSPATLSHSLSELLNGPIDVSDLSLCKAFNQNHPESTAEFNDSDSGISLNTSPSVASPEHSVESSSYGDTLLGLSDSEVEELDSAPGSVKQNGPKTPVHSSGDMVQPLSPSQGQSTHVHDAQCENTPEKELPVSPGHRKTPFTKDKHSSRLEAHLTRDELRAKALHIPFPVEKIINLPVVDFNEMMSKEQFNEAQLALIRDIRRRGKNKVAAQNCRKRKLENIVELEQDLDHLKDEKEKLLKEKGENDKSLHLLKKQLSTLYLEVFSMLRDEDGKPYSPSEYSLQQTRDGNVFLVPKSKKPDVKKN
In short: (§1)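 HepG2 cells (2×10^6/well) treated at the indicated concentrations and times. Whole-cell lysates, or nuclear and cytoplasmic fractions, are prepared and quantified by BCA. Samples are run at 40 μg/lane on 12% SDS-PAGE, transferred to nitrocellulose, probed with specific antibodies and HRP secondary (1/5000), and detected by ECL. Where used, LY294002 (15 μM), SP600125 (25 μM) or DTT (400 μM) is added 1 h before compound.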

[2] = biological target: T1, Nuclear factor erythroid 2-related factor 2 (Homo sapiens); test: Activation of Nrf2 in human HepG2 cells assessed as increase in Nrf2 expression level at 20 uM by Western blot analysis; type: cell-based; in short: as §1
[3] = biological target: T1, Nuclear factor erythroid 2-related factor 2 (Homo sapiens); test: Activation of Nrf2 in human HepG2 cells assessed as cytoprotective activity against t-BHP-induced oxidative cell death at 20 uM incubated for 24 hrs followed by compound removal with subsequent incubation with 900 uM of t-BHP for 6 hrs by MTT assay; type: cell-based
In short: (§2)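 HepG2 cells (5×10^3/well) seeded and grown 24 h in 1640 medium with 10% FBS at 37 °C and 5% CO2. Compound is added for 24 h, then removed, and cells are challenged with 900 μM t-BHP for 6 h at 37 °C. MTT (0.5 mg/mL) is added for 4 h, formazan dissolved in DMSO, and absorbance read at 570 nm. Where used, inhibitors are added 1 h before compound. Mean ± SD of three independent experiments.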

[4] = biological target: T1, Nuclear factor erythroid 2-related factor 2 (Homo sapiens); test: Activation of Nrf2 in human HepG2 cells assessed as increase in GCLM expression level at 20 uM by Western blot analysis; type: cell-based; in short: as §1
[5] = biological target: T1, Nuclear factor erythroid 2-related factor 2 (Homo sapiens); test: Activation of Nrf2 in human HepG2 cells assessed as increase in HO-1 expression level at 20 uM by Western blot analysis; type: cell-based; in short: as §1
[6] = system: HepG2; test: Cytotoxicity against human HepG2 cells assessed as reduction in cell viability at 5 uM after 24 hrs by MTT assay; type: cell-based; details: hepg2, 24 h
In short: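 MTT viability in HepG2 cells (5×10^3/well) after 24 h exposure to compound at 5 μM. Formazan dissolved in DMSO and absorbance read at 570 nm. Mean ± SD of three independent experiments.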

[7] = biological target: T1, Nuclear factor erythroid 2-related factor 2 (Homo sapiens); test: Activation of Nrf2 in human HepG2 cells assessed as cytoprotection against t-BHP-induced oxidative cell death at 5 uM incubated for 24 hrs followed by compound removal with subsequent incubation with 900 uM of t-BHP for 6 hrs by MTT assay; type: cell-based; in short: as §2
[8] = Stability of the compound in PBS at 40 uM at pH 7.4 at 25 degC measured for 30 mins by UV-Vis spectrophotometric analysis; type: physicochemical; details: buffer, pH 7.4, 0.5 h
In short: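 Compound at 40 μM in PBS (pH 7.4) at 25 °C. UV-visible absorption spectra recorded every 2 min for 30 min against blanks of solution plus DMSO.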

[9] = biological target: T1, Nuclear factor erythroid 2-related factor 2 (Homo sapiens); test: Activation of Nrf2 in human HepG2 cells assessed as increase in Nrf2 expression level after 3 hrs by Western blot analysis; type: cell-based; in short: as §1
[10] = biological target: T1, Nuclear factor erythroid 2-related factor 2 (Homo sapiens); test: Activation of Nrf2 in human HepG2 cells assessed as increase in GCLM expression level after 3 hrs by Western blot analysis; type: cell-based; in short: as §1
[11] = biological target: T1, Nuclear factor erythroid 2-related factor 2 (Homo sapiens); test: Activation of Nrf2 in human HepG2 cells assessed as increase in HO-1 expression level after 3 hrs by Western blot analysis; type: cell-based; in short: as §1
[12] = biological target: T1, Nuclear factor erythroid 2-related factor 2 (Homo sapiens); test: Activation of Nrf2 in human HepG2 cells assessed as increase in GCLC expression level after 3 hrs by Western blot analysis; type: cell-based; in short: as §1

Row | Compound | Activity [6] | Activity [7] | Stability [8] | also measured
1 | CC(C)(C)c1cc(O)ccc1O | – | – | – | Activity [1]: Active; Activity [2]: Active; Activity [3]: Active; Activity [4]: Active; Activity [5]: Active
2 | COc1cccc(OC)c1/C=C/C(=O)C(C)(C)C(=O)/C=C/c1c(OC)cccc1OC | Non-Toxic | Active | – | –
3 | COc1cccc(/C=C/C(=O)C(C)(C)C(=O)/C=C/c2cccc(OC)c2)c1 | Non-Toxic | Active | – | –
4 | CC(C)(C(=O)/C=C/c1ccccc1C(F)(F)F)C(=O)/C=C/c1ccccc1C(F)(F)F | Non-Toxic | Active | – | –
5 | COc1ccc(/C=C/C(=O)C(C)(C)C(=O)/C=C/c2ccc(OC)c(OC)c2)cc1OC | Non-Toxic | Active | Unstable | –
6 | COc1cc(/C=C/C(=O)C(C)(C)C(=O)/C=C/c2cc(OC)c(OC)c(OC)c2)cc(OC)c1OC | Non-Toxic | Active | – | –
7 | COc1cc(/C=C/C(=O)CC(=O)/C=C/c2ccc(O)c(OC)c2)ccc1O [CURCUMIN] | Non-Toxic | Active | Unstable | –
8 | COc1ccccc1/C=C/C(=O)C(C)(C)C(=O)/C=C/c1ccccc1OC | Non-Toxic | Active | – | –
9 | COc1cc(/C=C/C(=O)C(C)(C)C(=O)/C=C/c2ccc(O)c(OC)c2)ccc1O | Non-Toxic | Active | Stable | –
10 | CC(C)(C(=O)/C=C/c1ccccc1)C(=O)/C=C/c1ccccc1 | Non-Toxic | Active | Unstable | Activity [9]: inactive; Activity [10]: inactive; Activity [11]: inactive; Activity [12]: inactive
11 | CC(C)(C(=O)/C=C/c1ccccc1O)C(=O)/C=C/c1ccccc1O | Non-Toxic | Active | – | –
12 | CC(C)(C(=O)CCc1ccc(O)c(O)c1)C(=O)CCc1ccc(O)c(O)c1 | Non-Toxic | Active | – | Activity [9]: inactive; Activity [10]: inactive; Activity [11]: inactive; Activity [12]: inactive
